Measurements from ChEMBL document CHEMBL1131222, “Novel thieno[2,3-d][1,3]oxazin-4-ones as inhibitors of human leukocyte elastase” (J Med Chem, 1998).
pKi: −log10 of the molar value.

Key:
[1] = Alkaline hydrolysis rate (logk-OH); assay type: ADME; conditions: 50 mM CAPS, pH 10.5 or 11.5, 25 °C
Procedure, shortened: (§1)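 Thienooxazinone loss followed spectrophotometrically at a fixed wavelength (330–355 nm) in 50 mM CAPS, pH 10.5 or 11.5, 25 °C. Final inhibitor concentration 10–25 μM, 5% final DMSO. Curves analysed as first-order reactions. For some compounds at pH 10.5, reverse-phase HPLC aliquots were taken every 3 h over 24 h, with peak areas at 240 nm fitted to a first-order equation.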

[2] = Alkaline hydrolysis rate (k-OH); assay type: ADME; procedure, shortened: as §1
[3] = molecular target: T1, Neutrophil elastase (Homo sapiens, UniProt P08246); assay: Steady state inhibition constant for Human Leukocyte Elastase inhibition
T1 sequence (P08246 whole entry): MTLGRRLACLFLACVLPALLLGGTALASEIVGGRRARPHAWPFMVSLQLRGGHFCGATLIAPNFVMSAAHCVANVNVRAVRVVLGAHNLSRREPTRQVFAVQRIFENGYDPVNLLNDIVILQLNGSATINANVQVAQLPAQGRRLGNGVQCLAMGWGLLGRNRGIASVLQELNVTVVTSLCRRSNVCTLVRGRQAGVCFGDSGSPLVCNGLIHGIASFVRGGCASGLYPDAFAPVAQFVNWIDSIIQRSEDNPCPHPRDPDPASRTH
Procedure, shortened: (§2)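 Progress-curve assay at 25 °C with HLE purified from human leukocytes, in 50 mM sodium phosphate, 500 mM NaCl, pH 7.8. Substrate was MeOSuc-Ala-Ala-Pro-Val-pNA (200 μM final, 405 nm, 30–75 min) or, for a few inhibitors, Suc-Ala-Ala-Pro-Val-AMC (125 μM final, ex 340/em 460 nm, 4–5 min). […] Curves were fitted by slow-binding kinetics (k_obs = k_on'[I] + k_off).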

[4] = molecular target: T1, Neutrophil elastase; assay: Negative logarithm of steady state constant Ki for enzyme-inhibitor complex Human Leukocyte Elastase inhibition; procedure, shortened: as §2
[5] = molecular target: T2, Neutrophil elastase (Homo sapiens) (UniProt P08246); assay: Second order rate constant for enzyme-inhibitor complex Human Leukocyte Elastase inhibition was determined; procedure, shortened: as §2
T2 sequence (whole entry): T1 sequence (P08246 whole entry)

[6] = molecular target: T2, Neutrophil elastase (Homo sapiens)

Log kOH- [1] | kOH- [2] | pKi [3] | pKi [4] | kon (10e3* M-1 s-1) [5] | koff [6] | Kon (10e3* M-1 s-1) [5] | Structure (SMILES)
0.47 | 2.98 M⁻¹ s⁻¹ | 8.25 | 8.25 |  |  |  | CCOc1nc2scc(C(C)C)c2c(=O)o1
-0.22 | 0.59 M⁻¹ s⁻¹ | 8.24 | 8.24 |  |  |  | CCSc1nc2sc3c(c2c(=O)o1)CCCC3
-1.14 | 0.073 M⁻¹ s⁻¹ | 7.12 | 7.12 | 1.13 | 0.85 |  | Cc1sc2nc(NC(C)C)oc(=O)c2c1C
-0.16 | 0.69 M⁻¹ s⁻¹ | 7.00 | 7.00 |  |  |  | Cc1sc2nc(SCc3ccccc3)oc(=O)c2c1C
0.44 | 2.75 M⁻¹ s⁻¹ | 8.84 | 8.84 |  |  |  | CCCOc1nc2sc3c(c2c(=O)o1)CCCC3
-1.08 | 0.083 M⁻¹ s⁻¹ |  |  | < 0.8 |  |  | O=c1oc(N2CCOCC2)nc2sc3c(c12)CCCC3
0.39 | 2.48 M⁻¹ s⁻¹ | 8.40 | 8.40 |  |  |  | CCCOc1nc2sc(C)c(C)c2c(=O)o1
-0.49 | 0.323 M⁻¹ s⁻¹ | 6.84 | 6.84 |  |  |  | CC(C)Nc1nc2sc3c(c2c(=O)o1)CCCC3
-1.07 | 0.085 M⁻¹ s⁻¹ |  |  | < 0.6 |  |  | Cc1sc2nc(N3CCOCC3)oc(=O)c2c1C
0.26 | 1.83 M⁻¹ s⁻¹ | 7.29 | 7.29 |  |  |  | CC(C)COc1nc2sc3c(c2c(=O)o1)CCCC3
-0.45 | 0.355 M⁻¹ s⁻¹ | 6.54 | 6.54 |  |  |  | O=c1oc(SCc2ccccc2)nc2sc3c(c12)CCCC3
0.21 | 1.63 M⁻¹ s⁻¹ | 8.24 | 8.24 | 272 | 15.6 |  | CSc1nc2sc3c(c2c(=O)o1)CCCC3
-0.48 | 0.332 M⁻¹ s⁻¹ | 7.38 | 7.38 |  |  |  | CC(C)Nc1nc2sccc2c(=O)o1
0.22 | 1.65 M⁻¹ s⁻¹ | 7.46 | 7.46 |  |  |  | CSc1nc2sc(C)c(C)c2c(=O)o1
0.1 | 1.27 M⁻¹ s⁻¹ | 8.56 | 8.56 |  |  |  | CCSc1nc2sc(C)c(C)c2c(=O)o1
-1.63 | 0.023 M⁻¹ s⁻¹ |  |  | < 0.6 |  |  | CCN(CC)c1nc2sc(C)c(C)c2c(=O)o1
-0.04 | 0.92 M⁻¹ s⁻¹ | 7.75 | 7.75 |  |  |  | COC(=O)CSc1nc2sc3c(c2c(=O)o1)CCCC3
0.45 | 2.82 M⁻¹ s⁻¹ | 7.97 | 7.97 |  |  |  | CCOc1nc2sc(C)c(C)c2c(=O)o1
 |  |  |  | < 0.6 |  |  | CN(c1nc2sc3c(c2c(=O)o1)CCCC3)C1CCCCC1
-1.11 | 0.077 M⁻¹ s⁻¹ |  |  |  |  | < 0.8 | Cc1sc2nc(N(C)C3CCCCC3)oc(=O)c2c1C
0.44 | 2.77 M⁻¹ s⁻¹ | 8.87 | 8.87 |  |  |  | CCOc1nc2sc3c(c2c(=O)o1)CCCC3
0.01 | 1.03 M⁻¹ s⁻¹ | 6.62 | 6.62 | 0.685 | 1.63 |  | COC(=O)CSc1nc2sc(C)c(C)c2c(=O)o1
0.41 | 2.55 M⁻¹ s⁻¹ | 6.88 | 6.87 |  |  |  | Cc1sc2nc(OCC(C)C)oc(=O)c2c1C
-1.59 | 0.025 M⁻¹ s⁻¹ | 7.79 | 7.79 |  |  |  | CCN(CC)c1nc2sc3c(c2c(=O)o1)CCCC3
